From ChEMBL document CHEMBL3525942, “Disposition and metabolism of [14C]SB-649868, an orexin 1 and 2 receptor antagonist, in humans” (Drug Metab Dispos, 2011)

Tests used:
Plasma [1] = test: Drug level in human plasma assessed as radioactivity treated with [14C]SB-649868 at 30 mg, po single dose after 3 hrs by HPLC-MSn analysis; assay type: ADME, organism-based; parameters: dosed compound name [14C]SB-649868; settings: in vivo
Procedure, shortened: (§1)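 Plasma taken 3, 12, 24 and 48 h after one oral 30 mg [14C] dose, extracted, and run on radio-HPLC: C8 column, 45 mM ammonium acetate pH 3.8 and acetonitrile gradient, 1 ml/min. Fractions collected into scintillant plates and counted 5 min. Extraction recovery measured; data corrected when recovery was <85%. Values are % of plasma radioactivity, BQL 1%; n=7 at 3 and 12 h.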

Plasma [2] = test: Drug level in human plasma assessed as radioactivity treated with [14C]SB-649868 at 30 mg, po single dose after 12 hrs by HPLC-MSn analysis; assay type: ADME, organism-based; parameters: dosed compound name [14C]SB-649868; settings: in vivo; procedure, shortened: as §1
Plasma [3] = test: Drug level in human plasma assessed as radioactivity treated with [14C]SB-649868 at 30 mg, po single dose after 24 hrs by HPLC-MSn analysis; assay type: ADME, organism-based; parameters: dosed compound name [14C]SB-649868; settings: in vivo; procedure, shortened: as §1
Plasma [4] = test: Drug level in human plasma assessed as radioactivity treated with [14C]SB-649868 at 30 mg, po single dose after 48 hrs by HPLC-MSn analysis; assay type: ADME, organism-based; parameters: dosed compound name [14C]SB-649868; settings: in vivo; procedure, shortened: as §1
[5] = Drug level in human feces treated with [14C]SB-649868 at 30 mg, po single dose by HPLC-MSn analysis; settings: in vivo
[6] = Drug level in human urine treated with [14C]SB-649868 at 30 mg, po single dose after 0 to 72 hrs by HPLC-MSn analysis; settings: in vivo, 0-72 h

Row | Compound recovery (Plasma [1]) | Compound recovery (Plasma [2]) | Compound recovery (Plasma [3]) | Compound recovery (Plasma [4]) | Compound recovery [5] | Compound recovery [6] | Compound
1 | < 1 | 6.7% | 4.2% | < 1 | 10.3% | 1.5% | Cc1nc(C(=O)N2CCCC[C@H]2CNC(=O)c2cccc(O)c2CC(=O)O)c(-c2ccc(F)cc2)s1
2 | 1.3% | 1% | 1.9% | 3% | 1.5% | 0.6% | Cc1nc(C(=O)N2CCCC[C@H]2CN)c(-c2ccc(F)cc2)s1
3 | 6% | 16.8% | 19.3% | 15.1% | 2.6% | 0.2% | Cc1nc(C(=O)N2CCCC[C@H]2CN2C(=O)c3cccc(O)c3CC2O)c(-c2ccc(F)cc2)s1 (stereo not given in full)
4 | – | – | – | – | 0.7% | Below quantification limit | Cc1nc(C(=O)N2CCCC[C@H]2Cn2ccc3c(O)cccc3c2=O)c(-c2ccc(F)cc2)s1
